Compounds with a hit are over-represented: about 0.41% of the library has one in this group of screens.
S1P3 antag – S1P3 (human) receptor antagonism | Q99500 | CHO S1P3 NFAT-BLA reporter, FRET fluorescence, antagonist mode | inhibition, % at 4.98 µM | 170,000 compounds, 0.27% hits | AID 485;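 active means inhibition above the plate cutoff, the mean inhibition of test wells on that plate plus 3 SD, cut at about 28% in these data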;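 further: cells challenged with S1P at its EC80 of 0.8 µM; blue over green emission ratio from cleaved BLA substrate after 4 h stimulation; 0% = S1P-stimulated wells and 100% = unstimulated DMSO-only wells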
Target sequence (Q99500 whole entry, looked up): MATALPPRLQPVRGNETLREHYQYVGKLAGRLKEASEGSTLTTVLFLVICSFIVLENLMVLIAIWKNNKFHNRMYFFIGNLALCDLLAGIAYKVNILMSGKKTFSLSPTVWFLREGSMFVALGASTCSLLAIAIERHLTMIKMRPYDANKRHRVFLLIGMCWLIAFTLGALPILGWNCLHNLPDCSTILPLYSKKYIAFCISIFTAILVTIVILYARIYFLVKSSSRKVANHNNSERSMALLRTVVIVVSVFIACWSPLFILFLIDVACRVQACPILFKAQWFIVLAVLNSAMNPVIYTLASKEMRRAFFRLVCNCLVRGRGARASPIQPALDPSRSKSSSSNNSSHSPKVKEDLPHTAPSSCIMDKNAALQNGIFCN
T cell modulator – T cell immune modulators affecting CD8 T cell-vesicle binding | 2C CD8+ T cell-vesicle binding, flow cytometry; active compounds read low | response (vesicle binding), % at 7 µM | 330,000 compounds, 0.068% hits | AID 2052;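 active means response, share of CD8 T cells binding vesicles, and their 90th percentile fluorescence all below set limits, cut at about 80% in these data, passing the limit was not always enough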;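 further: values below 100% mean blocked vesicle binding to the CD8+ T cells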
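System: murine 2C transgenic CD8+ T lymphocytes; also added: QL9-loaded Drosophila micro-vesicles; times: binding 1.5 h at 37 °C; measured by: flow cytometry, PE anti-B7-1 (FL2) versus Alexa647 anti-CD8 (FL8), PFA-fixed; control set: Peptide-free naked vesicles (low) and QL9 vesicles with 0.7% DMSO vehicle (high)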
Yeast superoxide – yeast age-related superoxide inhibition as caloric restriction mimetic | AID 2690 | 330,000 compounds, 0.18% hits | S. cerevisiae aged cells, superoxide DHE fluorescence; active compounds read low | superoxide response (% of plate mean), % at 10 µM;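 active means superoxide response under a set limit, about three screen SD below normal, cut at about 65% in these data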;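 further: yeast aged for seven days with compound at 30 °C before DHE staining; 100% = average MFI of all compound-treated wells on the plate with controls excluded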
Superoxide pick – yeast aging superoxide inhibition, cherry pick confirmation | shares compounds with Yeast superoxide | S. cerevisiae aging, superoxide DHE fluorescence; active compounds read low | superoxide response (% of plate), % at 10 µM | 850 compounds, 1% hits | AID 434994;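 active means superoxide signal below 65% of the plate average of sample wells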;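 further: cells aged with compound for 7 days at 30 degrees C before staining; 100% equals mean DHE fluorescence of all compound wells on the plate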
DHE counter – DHE fluorescence interference, counter-screen artifact | shares compounds with Yeast superoxide | S. cerevisiae BY4741, flow cytometry; active compounds read low | fluorescence response, % at 10 µM | 850 tested, under 10 active | AID 435000;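 active means fluorescence response below 15%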;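 further: percent of the mean fluorescence averaged over all compound wells on the plate; lower means stronger quenching of DHE signal or ROS scavenging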
The depositor's hits bear a star; i = inactive; nt = no result shown.

SMILES | S1P3 antag | T cell modulator | Yeast superoxide | Superoxide pick | DHE counter
CCCCOc1ccc(CN2CCSCC2)cc1 | nt | 259 | 98 | nt | nt
N#Cc1ccccc1NC(=O)CN1CCOCC1 | nt | 215 | 100 | nt | nt
CCCSC1=C(C#N)C(c2ccccc2C)CC(=O)N1 (stereo not given) | 15 | 258 | 103 | nt | nt
CCCCOc1ccc(C2/C(=C(/O)c3ccc4c(c3)CC(C)O4)C(=O)C(=O)N2CCCN2CCOCC2)cc1OC (stereo not given) | nt | 404 | 87 | nt | nt
O=C1C(Cl)=C(N2CCCCCC2)C(=O)N1c1ccccc1Cl | nt | 455 | 91 | nt | nt
CC(C)N(Cc1ccccc1)C(=O)CN1C(=O)NC2(CCCCCC2)C1=O | nt | 204 | 84 | nt | nt
CCOc1cccc(-c2nnc(SCC(=O)Nc3cccc(OC)c3)n2N)c1 | 16 | nt | nt | 104 | 100
Cc1cc(C)cc(NC(=O)CSc2ccc(-c3ccccn3)nn2)c1 | nt | 105 | 109 | nt | nt
CCOc1cc(S(=O)(=O)N2CCCC2)c(C)cc1C | -12 | 263 | 99 | 104 | 104
O=C(Oc1ccc(-c2nnco2)cc1)C1CCN(C(=O)c2ccc(F)cc2)CC1 | nt | 218 | 109 | nt | nt
COc1ccccc1N1CCN(CC(=O)Nc2ccc(Cl)c(C(F)(F)F)c2)CC1 | nt | 369 | 99 | nt | nt
CCOC(=O)CSc1nnc(-c2ccccc2)o1 | nt | 244 | 99 | 114 | 125
Cc1nc2c(C)cccc2c2c1COC2 | 3 | 381 | 97 | nt | nt
Cc1ccc(C(=O)NNC(=O)c2csc(N3CCOCC3)n2)s1 | nt | 414 | 95 | nt | nt
Cc1cc(NC(=O)CNCC(c2ccccc2)N(C)C)c([N+](=O)[O-])cc1C (stereo not given) | nt | 78 | 43* | 91 | 94
CCCCn1c2ccccc2c2cc(CC(N)=O)ccc21 | 6 | 506 | 103 | 94 | 91
CCCCC(=O)Nc1ccc(Br)cn1 | nt | 231 | 117 | nt | nt
CCOc1ccc(C(=O)N2CCN(c3cccc(C)c3C)CC2)cc1 | -14 | 452 | 99 | 107 | 89
COc1ccc(C(=O)Nc2c(O)ccc3ccccc23)cc1 | nt | 329 | 91 | nt | nt
COC(=O)c1ccccc1NS(=O)(=O)c1ccc(F)cc1 | 3 | 362 | 127 | 104 | 86
COC(=O)c1ccccc1NS(=O)(=O)c1ccc(NC(C)=O)cc1 | 1 | 125 | 100 | nt | nt
Cc1cccn2c(=O)c3cc(C(=O)NCc4ccco4)c(=N)n(CCc4ccccc4)c3nc12 | -5 | 0 | 82 | nt | nt
O=C(Nc1cccc(C(F)(F)F)c1)C1CC(=O)N(CCc2ccccc2)C1 (stereo not given) | nt | 325 | 92 | nt | nt
CCOC(=O)c1c(NC(=O)CSc2nnnn2-c2ccccc2)sc2c1CC(C)(C)NC2(C)C | nt | 0 | 62* | 106 | 106
COc1ccc(NS(=O)(=O)c2ccc3c(c2)N(C(C)=O)CCO3)cc1 | nt | 262 | 81 | nt | nt
SMILES | S1P3 antag | T cell modulator | Yeast superoxide | Superoxide pick | DHE counter
Cc1ccc(S(=O)(=O)N2CC(O)CC2C(=O)O)cc1 (stereo not given) | nt | 247 | 92 | 110 | 109
Cc1ccc(C)c(NC(=O)CN(C)C(=O)c2oc3c(Cl)cccc3c2C)c1 | nt | 348 | 65* | 105 | 105
O=C(CN1CCN(c2ccc([N+](=O)[O-])cc2)CC1)Nc1ccccn1 | -10 | 285 | 60* | 107 | 115
O=C(OCc1ccc(O)cc1)c1c(-c2ccsc2)oc2ccc(N3CCOCC3)cc12 | nt | 270 | 93 | nt | nt
COc1ccc(C2=NNC(c3ccco3)=Nc3ccc(F)cc32)cc1 | 2 | 328 | 103 | nt | nt
S=C(NCc1ccc(Cl)cc1)NCc1ccccn1 | -1 | 621 | 98 | nt | nt
CC(C)CCNC(=O)C1CCN(S(=O)(=O)c2ccc(-n3cnnn3)cc2)CC1 | nt | 158 | 109 | nt | nt
O=C(CN1CCN(c2ccccn2)CC1)Nc1ccc(Cl)c(C(F)(F)F)c1 | -41 | 242 | 102 | 95 | 103
COc1ccccc1-c1oc2ccccc2c1C#CC(C)(C)O | nt | 239 | 83 | nt | nt
Cc1ccc(S(=O)(=O)N2CCN(C(=O)c3ccc4ccccc4n3)CC2)c(C)c1 | nt | 485 | 100 | nt | nt
COCCOC(=O)c1[nH]c2c(c1C)C(=O)CC(c1ccco1)C2 (stereo not given) | 17 | 162 | 93 | nt | nt
CCc1nnc(NC(=O)CSc2nnc(C(C)NC(=O)c3ccccc3)n2C)s1 (stereo not given) | nt | 255 | 107 | nt | nt
COc1cc(C(=O)NCCC(c2ccccc2)c2ccccc2)cc(OC)c1OC | nt | 209 | 94 | nt | nt
COC(=O)c1ccc(NC(=O)CSc2ccc(-c3ccccn3)nn2)cc1 | nt | 366 | 102 | 82 | 98
COc1cc(N)c(Cl)cc1C(=O)OCC(=O)NC(=O)NCc1ccco1 | nt | 297 | 93 | nt | nt
CCCNC(=O)c1noc2c1CCc1cc(OC)ccc1-2 | -35 | 118 | 99 | nt | nt
CCN(CC)S(=O)(=O)c1cc(NC(=O)CN2CCN(c3ccccn3)CC2)ccc1C | -9 | 356 | 100 | 97 | 100
Cc1ccccc1NC(=O)Cc1nnc(SCC(=O)NC2CCCCC2)n1C | nt | i | 105 | nt | nt
Cc1ccc(S(=O)(=O)N2CC(O)C[C@H]2C(=O)OCC(=O)Nc2ccc(N3CCCCC3)cc2)cc1C (stereo not given in full) | nt | 581 | 104 | nt | nt
COc1ccc(-c2cc(C(=O)Nc3c(C)nn(Cc4ccccc4)c3C)no2)cc1 | nt | 338 | 97 | nt | nt
CCN(CC(=O)Nc1ccccc1C(F)(F)F)C(=O)c1oc2c(Cl)cccc2c1C | nt | 338 | 110 | nt | nt
O=C(NCc1ccncc1)C1CCC(=O)N(CCc2ccc(Cl)cc2)C1 (stereo not given) | nt | 415 | 98 | nt | nt
COc1ccc(N(CC(=O)Nc2cccc(C)c2)S(=O)(=O)c2ccc(C)cc2)cc1OC | nt | 115 | 107 | nt | nt
Cc1nnsc1-c1c(C(=O)N2CCOCC2)c(C)nn1-c1ccc(Cl)cc1 | -9 | 370 | 46* | 98 | 87
c1ccc2[nH]c3cc4ncnc4cc3nc2c1 | -4 | 542 | 40* | 47* | 89
SMILES | S1P3 antag | T cell modulator | Yeast superoxide | Superoxide pick | DHE counter
COc1cccc(C(=O)NCCC(=O)NCc2cc(=O)n(C)c(=O)n2C)c1 | nt | 382 | 103 | nt | nt
Cc1cccc(N2CCN(CC(=O)Nc3ccc(S(=O)(=O)N4CCOCC4)cc3)CC2)c1C | nt | 658 | 71 | nt | nt
Cc1cc(C)c(C(N)=O)c(NC(=O)Nc2ccccc2Cl)n1 | nt | 383 | 102 | nt | nt
Cc1cc(C)n2nc(SCC(=O)N3CCN(c4ccccc4)CC3)nc2n1 | nt | i | 83 | nt | nt
CCOP(=O)(OCC)c1ccc2ccc3ccccc3c(=O)c2c1 | nt | 220 | 106 | nt | nt
NS(=O)(=O)c1ccc(NC(=O)Nc2ccc3c(c2)OCO3)cc1 | nt | 286 | 100 | nt | nt
CCOc1ccc(C(=O)N2CCN(c3cccc(Cl)c3)CC2)cc1 | -12 | 339 | 115 | 104 | 89
O=C(NCc1ccncc1)C(=O)N/N=C/c1ccc(OCc2ccccc2)cc1 | -9 | 309 | 113 | nt | nt
COc1ccc2[nH]c(C(=O)NCCCN3CCCC3=O)c(C)c2c1 | nt | 396 | 91 | nt | nt
CC(=O)N1CCN(C(=O)COC(=O)/C=C/c2ccc(C(F)(F)F)cc2)CC1 | nt | 294 | 84 | nt | nt
O=C(CNCC1CCCO1)Nc1ccc([N+](=O)[O-])cc1C(=O)Nc1ccccc1F (stereo not given) | 1 | 591 | 102 | nt | nt
CCOc1ccc(S(=O)(=O)N(CC)CC(=O)NCc2ccncc2)cc1C | nt | 229 | 106 | nt | nt
CCC(CO)NCc1ccc2c(c1)n(C)c(=O)n2C (stereo not given) | -11 | 369 | 61* | 121 | 120
Cc1cc(C)c(NC(=O)COC(=O)Cc2cccs2)c(C)c1 | nt | 204 | 145 | nt | nt

Bioassay records (PubChem BioAssay)
